This passage reports Ki results from ChEMBL document CHEMBL1137295, “Discovery of HIV-1 protease inhibitors with picomolar affinities incorporating N-aryl-oxazolidinone-5-carboxamides as novel P2 ligands” (J Med Chem, 2006).

Test [1] has as its target Human immunodeficiency virus type 1 protease (Human immunodeficiency virus 1, UniProt Q72874, A71V/G73S/I84V/L10I/L63P/L90M). Description: Inhibition of HIV1 protease L10I/L63P/A71V/G73S/I84V/L90M mutant. In outline:
(§1)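 Protease desalted into 20 mM sodium acetate pH 5, about 50 nM apparent by A280. Preincubated with inhibitor in DMSO 20-30 min at room temperature. Buffer 0.1 M NaOAc, 1 M NaCl, 1 mM EDTA, 1 mM DTT, 2% DMSO, 1 mg/mL BSA, pH 4.7. Read 340/490 nm, 30 °C, ~10 min. Ki by nonlinear fit of initial velocity versus inhibitor concentration.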

Test [2] has as its target Human immunodeficiency virus type 1 protease (Human immunodeficiency virus 1, UniProt Q72874, D30N/L63P/N88D). Description: Inhibition of HIV1 protease D30N/L63P/N88D mutant. In outline: as §1
The target of test [3] is Human immunodeficiency virus type 1 protease (Human immunodeficiency virus 1, UniProt Q72874, Q7K). Nature of the test: Inhibition of wild type HIV1 protease Q7K mutant. Summed up:
as §1

Test [4] concerns the target Human immunodeficiency virus type 1 protease (Human immunodeficiency virus 1, UniProt Q72874, G48V/I54V/L10I/L63P/V82A). Nature of the test: Inhibition of HIV1 protease L10I/G48V/I54V/L63P/V82A mutant. In outline:
as §1

As usually defined, the Ki is a measure of affinity in units of concentration, obtained from inhibition or displacement. Lower therefore signals a stronger hold on the target. For the compound `CC(C)CN(C[C@@H](O)[C@H](Cc1ccccc1)NC(=O)[C@@H]1CN(c2ccccc2)C(=O)O1)S(=O)(=O)c1ccc(N)cc1`, the Ki in test [1] came out at 10300 pM; in test [2] it was 920 pM; in test [3], 530 pM; in test [4], 2080 pM.
For `COc1ccc(S(=O)(=O)N(CC(C)C)C[C@@H](O)[C@H](Cc2ccccc2)NC(=O)[C@H]2CN(c3ccccc3)C(=O)O2)cc1`, the Ki in test [3] was found to be 10700 pM. That is a double-digit nanomolar value.
`COc1ccc(S(=O)(=O)N(CC(C)C)C[C@@H](O)[C@H](Cc2ccccc2)NC(=O)[C@@H]2CN(c3cccc(F)c3)C(=O)O2)cc1`: the Ki in test [1] turned out to be 4940 pM; in test [2], 80 pM; in test [3] it was 83 pM; in test [4], 3560 pM.
With `COc1ccc(S(=O)(=O)N(CC(C)C)C[C@@H](O)[C@H](Cc2ccccc2)NC(=O)[C@@H]2CN(c3ccc(C(C)=O)cc3)C(=O)O2)cc1`, the Ki in test [1] stood at 1940 pM; in test [2] it was 179 pM; in test [4] it was 780 pM.
With `CC(C)CN(C[C@@H](O)[C@H](Cc1ccccc1)NC(=O)[C@@H]1CN(c2cccc(F)c2)C(=O)O1)S(=O)(=O)c1ccc(N)cc1`, the Ki in test [3] came to 170 pM.
For `CC(=O)c1ccc(N2C[C@@H](C(=O)N[C@@H](Cc3ccccc3)[C@H](O)CN(CC(C)C)S(=O)(=O)c3ccc(N)cc3)OC2=O)cc1`, in test [3], the affinity, expressed as Ki, was 184 pM.
In test [3], `CC(C)CN(C[C@@H](O)[C@H](Cc1ccccc1)NC(=O)[C@@H]1CN(c2ccc(F)c(F)c2)C(=O)O1)S(=O)(=O)c1ccc2c(c1)OCO2` had a Ki of 85 pM.
`CC(=O)c1cccc(N2C[C@@H](C(=O)N[C@@H](Cc3ccccc3)[C@H](O)CN(CC(C)C)S(=O)(=O)c3ccc4c(c3)OCO4)OC2=O)c1`: the Ki in test [1] amounted to 3510 pM; in test [2] it was 235 pM; in test [3], 6 pM; in test [4], 720 pM.
`CC(=O)c1cccc(N2C[C@@H](C(=O)N[C@@H](Cc3ccccc3)[C@H](O)CN(CC(C)C)S(=O)(=O)c3ccc(OC(F)(F)F)cc3)OC2=O)c1` yielded a Ki in test [3] of 2000 pM.
`COc1cccc(S(=O)(=O)N(Cc2cccs2)C[C@@H](O)[C@H](Cc2ccccc2)NC(=O)[C@@H]2CN(c3ccc(C(C)=O)cc3)C(=O)O2)c1` had an inhibition constant (Ki) in test [3] of 29500 pM.
Same read-out and setting: to `COc1ccc(S(=O)(=O)N(CC2CC2)C[C@@H](O)[C@H](Cc2ccccc2)NC(=O)[C@@H]2CN(c3ccc(C(C)=O)cc3)C(=O)O2)cc1` belongs 800 pM; to `COc1cccc(S(=O)(=O)N(Cc2cccs2)C[C@@H](O)[C@H](Cc2ccccc2)NC(=O)[C@@H]2CN(c3cccc(F)c3)C(=O)O2)c1`, 189000 pM.
The same measure, in the same setting: with `CC(=O)c1cccc(N2C[C@@H](C(=O)N[C@@H](Cc3ccccc3)[C@H](O)CN(CC(C)C)S(=O)(=O)c3ccc(N)cc3)OC2=O)c1` the figure was 32 pM; with `CC(C)CN(C[C@@H](O)[C@H](Cc1ccccc1)NC(=O)[C@@H]1CN(c2cccc(F)c2)C(=O)O1)S(=O)(=O)c1ccc2c(c1)OCO2`, 107 pM.
With `COc1ccc(S(=O)(=O)N(CC(C)C)C[C@@H](O)[C@H](Cc2ccccc2)NC(=O)[C@@H]2CN(c3cccc(F)c3)C(=O)O2)cc1F`, the Ki in test [3] is 70 pM. This Ki lies about 1.5-fold lower than the previous one.
On the same count and under the same terms, to `COc1cccc(S(=O)(=O)N(CC(C)C)C[C@@H](O)[C@H](Cc2ccccc2)NC(=O)[C@@H]2CN(c3ccccc3)C(=O)O2)c1` belongs 3800 pM; to `COc1cccc(S(=O)(=O)N(Cc2cccs2)C[C@@H](O)[C@H](Cc2ccccc2)NC(=O)[C@@H]2CN(c3ccccc3)C(=O)O2)c1`, 239000 pM.
On the same count and under the same terms, with `CC(=O)c1ccc(N2C[C@@H](C(=O)N[C@@H](Cc3ccccc3)[C@H](O)CN(Cc3cccs3)S(=O)(=O)c3cc(F)c(F)cc3F)OC2=O)cc1` the figure was 168000 pM.
`CC(C)CN(C[C@@H](O)[C@H](Cc1ccccc1)NC(=O)[C@@H]1CN(c2cccc(C(F)(F)F)c2)C(=O)O1)S(=O)(=O)c1ccc2c(c1)OCO2` gave a Ki in test [3] of 16 pM.
Same read-out and setting: to `CC(C)CN(C[C@@H](O)[C@H](Cc1ccccc1)NC(=O)[C@@H]1CN(c2ccc(F)c(F)c2)C(=O)O1)S(=O)(=O)c1ccc(N)cc1` belongs 230 pM; to `CC(C)CN(C[C@@H](O)[C@H](Cc1ccccc1)NC(=O)[C@H]1CN(c2ccccc2)C(=O)O1)S(=O)(=O)c1ccc(N)cc1`, 37400 pM; to `O=C(N[C@@H](Cc1ccccc1)[C@H](O)CN(Cc1cccs1)S(=O)(=O)c1cc(F)c(F)cc1F)[C@@H]1CN(c2cccc(F)c2)C(=O)O1`, 160000 pM.
In turn, `COc1ccc(S(=O)(=O)N(CC(C)C)C[C@@H](O)[C@H](Cc2ccccc2)NC(=O)[C@@H]2CN(c3cccc(C(F)(F)F)c3)C(=O)O2)cc1` displayed a Ki in test [3] of 6 pM.
In test [3], `COc1ccc(S(=O)(=O)N(CC(C)C)C[C@@H](O)[C@H](Cc2ccccc2)NC(=O)[C@@H]2CN(c3ccccc3)C(=O)O2)cc1` came in with a Ki of 100 pM.
Regarding `COc1ccc(S(=O)(=O)N(CC(C)C)C[C@@H](O)[C@H](Cc2ccccc2)NC(=O)[C@@H]2CN(c3ccc(F)c(F)c3)C(=O)O2)cc1`, the Ki in test [1] came to 8690 pM; in test [2], 152 pM; in test [3], 66 pM; in test [4], 1180 pM.
For the compound `COc1ccc(S(=O)(=O)N(CC(C)C)C[C@@H](O)[C@H](Cc2ccccc2)NC(=O)[C@@H]2CN(c3cccc(C(C)=O)c3)C(=O)O2)cc1`, the Ki in test [1] was 3360 pM; in test [2], 39 pM; in test [4] it was 160 pM.
In turn, `COc1ccc(S(=O)(=O)N(CC(C)C)C[C@@H](O)[C@H](Cc2ccccc2)NC(=O)[C@@H]2CN(c3cccc(OC)c3)C(=O)O2)cc1` had a Ki in test [3] of 45 pM.
Turning to `CC(C)CN(C[C@@H](O)[C@H](Cc1ccccc1)NC(=O)[C@@H]1CN(c2cccc(C(F)(F)F)c2)C(=O)O1)S(=O)(=O)c1ccc(N)cc1`, the Ki in test [1] is 12300 pM; in test [2], 360 pM; in test [3], 42 pM; in test [4] it was 4420 pM.
For `COc1ccc(S(=O)(=O)N(CC(C)C)C[C@@H](O)[C@H](Cc2ccccc2)NC(=O)[C@@H]2CN(c3ccc(C(C)=O)cc3)C(=O)O2)cc1F`, the Ki in test [3] was determined as 80 pM. This lies in the picomolar range.
The same measure, in the same setting: to `CC(=O)c1ccc(N2C[C@@H](C(=O)N[C@@H](Cc3ccccc3)[C@H](O)CN(CC(C)C)S(=O)(=O)c3ccc4c(c3)OCO4)OC2=O)cc1` belongs 16 pM; to `COc1ccc(S(=O)(=O)N(CC(C)C)C[C@@H](O)[C@H](Cc2ccccc2)NC(=O)[C@@H]2CN(c3cccc(C(F)(F)F)c3)C(=O)O2)cc1F`, 72 pM.
`O=C(N[C@@H](Cc1ccccc1)[C@H](O)CN(Cc1cccs1)S(=O)(=O)c1cc(F)c(F)cc1F)[C@@H]1CN(c2ccccc2)C(=O)O1`: in test [3], affinity was put at a Ki of 170000 pM.
`COc1ccc(S(=O)(=O)N(CC2CC2)C[C@@H](O)[C@H](Cc2ccccc2)NC(=O)[C@@H]2CN(c3cccc(F)c3)C(=O)O2)cc1` displayed a Ki in test [3] of 257 pM.
The same measure, in the same setting: to `COc1ccc(S(=O)(=O)N(CC(C)C)C[C@@H](O)[C@H](Cc2ccccc2)NC(=O)[C@@H]2CN(c3ccc(F)c(F)c3)C(=O)O2)cc1F` belongs 343 pM; to `CC(C)CN(C[C@@H](O)[C@H](Cc1ccccc1)NC(=O)[C@@H]1CN(c2cccc(C(F)(F)F)c2)C(=O)O1)S(=O)(=O)c1ccc(OC(F)(F)F)cc1`, 10000 pM; to `COc1cccc(S(=O)(=O)N(CC(C)C)C[C@@H](O)[C@H](Cc2ccccc2)NC(=O)[C@@H]2CN(c3ccc(C(C)=O)cc3)C(=O)O2)c1`, 840 pM.
The same measure, in the same setting: with `COc1ccc(S(=O)(=O)N(CC2CC2)C[C@@H](O)[C@H](Cc2ccccc2)NC(=O)[C@@H]2CN(c3ccc(F)c(F)c3)C(=O)O2)cc1` the figure was 580 pM; with `COc1cccc(S(=O)(=O)N(CC2CCCO2)C[C@@H](O)[C@H](Cc2ccccc2)NC(=O)[C@@H]2CN(c3ccccc3)C(=O)O2)c1` (single isomer, unassigned), 42000 pM.
The same measure, in the same setting: to `COc1cccc(S(=O)(=O)N(CC2CCCO2)C[C@@H](O)[C@H](Cc2ccccc2)NC(=O)[C@@H]2CN(c3cccc(F)c3)C(=O)O2)c1` (single isomer, unassigned) belongs 150000 pM.
